# Experimental data: ChEMBL document CHEMBL5058577, “EUbOPEN Chemogenomics Library 2 (Multiplex)” (2022)
# System: Fibroblast
# Assay: Multiplex assay against human fibroblast
# Format: toxicity, cell-based
# Method in brief: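 Values for tubulin, mitochondrial-mass and membrane-permeability phenotypes are per cents of cells with healthy nuclei. These cells were identified by CellPathfinder machine-learning gating of live cells that had been stained at seeding with Hoechst33342, BioTracker Green Microtubule Cytoskeleton Dye, MitoTracker Red and Annexin V Alexa Fluor 680 and imaged on a CQ1 microscope at 37°C and 5% CO2 after compound addition. The gating first set Hoechst high-intensity objects apart from normal cells, then split normal cells into healthy, pyknosed or fragmented nuclei, and pyknosed cells into mitotic or apoptotic.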
# [1] = 12 h, 1 µM, compound concentration 1 uM, replicate 1
# [2] = 12 h, 1 µM, compound concentration 1 uM, replicate 2
# [3] = 12 h, 10 µM, compound concentration 10 uM, replicate 1
# [4] = 12 h, 10 µM, compound concentration 10 uM, replicate 2
# [5] = 24 h, 1 µM, compound concentration 1 uM, replicate 1
# [6] = 24 h, 1 µM, compound concentration 1 uM, replicate 2
# [7] = 24 h, 10 µM, compound concentration 10 uM, replicate 1
# [8] = 24 h, 10 µM, compound concentration 10 uM, replicate 2
# [9] = 48 h, 1 µM, compound concentration 1 uM, replicate 1
# [10] = 48 h, 1 µM, compound concentration 1 uM, replicate 2
# [11] = 48 h, 10 µM, compound concentration 10 uM, replicate 1
# [12] = 48 h, 10 µM, compound concentration 10 uM, replicate 2
compound,measurement,setting,value
CN1CCC(C(=O)c2cccc(NC(=O)c3c(F)cc(F)cc3F)n2)CC1,Population Apoptotic (%),[1],28%
same,Population Fragmented Nuclei (%),[1],16%
same,Population Healthy Nuclei (%),[1],64%
same,Population Hoechst High Intensity Objects (%),[1],3%
same,Population Membrane Permeable-Phenotype (%),[1],1%
same,Population Mitochondria Different-Phenotype (%),[1],4%
same,Population Mitotic Cells (%),[1],71%
same,Population Normal (%),[1],96%
same,Population Pyknosed Nuclei (%),[1],18%
same,Population Tubulin-Different-Phenotype (%),[1],28%
same,Total Cell Count,[1],153
same,Population Apoptotic (%),[2],40%
same,Population Fragmented Nuclei (%),[2],28%
same,Population Healthy Nuclei (%),[2],53%
same,Population Hoechst High Intensity Objects (%),[2],2%
same,Population Membrane Permeable-Phenotype (%),[2],5%
same,Population Mitochondria Different-Phenotype (%),[2],10%
same,Population Mitotic Cells (%),[2],60%
same,Population Normal (%),[2],97%
same,Population Tubulin-Different-Phenotype (%),[2],43%
same,Total Cell Count,[2],142
same,Population Apoptotic (%),[3],32%
same,Population Fragmented Nuclei (%),[3],12%
same,Population Healthy Nuclei (%),[3],74%
same,Population Hoechst High Intensity Objects (%),[3],4%
same,Population Membrane Permeable-Phenotype (%),[3],1%
same,Population Mitochondria Different-Phenotype (%),[3],7%
same,Population Mitotic Cells (%),[3],67%
same,Population Normal (%),[3],95%
same,Population Pyknosed Nuclei (%),[3],13%
same,Population Tubulin-Different-Phenotype (%),[3],42%
same,Total Cell Count,[3],266
same,Population Apoptotic (%),[4],36%
same,Population Fragmented Nuclei (%),[4],23%
same,Population Healthy Nuclei (%),[4],54%
same,Population Membrane Permeable-Phenotype (%),[4],6%
same,Population Mitochondria Different-Phenotype (%),[4],6%
same,Population Mitotic Cells (%),[4],63%
same,Population Pyknosed Nuclei (%),[4],22%
same,Population Tubulin-Different-Phenotype (%),[4],63%
same,Total Cell Count,[4],142
same,Population Apoptotic (%),[5],45%
same,Population Fragmented Nuclei (%),[5],12%
same,Population Healthy Nuclei (%),[5],74%
same,Population Hoechst High Intensity Objects (%),[5],1%
same,Population Membrane Permeable-Phenotype (%),[5],0%
same,Population Mitochondria Different-Phenotype (%),[5],2%
same,Population Mitotic Cells (%),[5],55%
same,Population Normal (%),[5],98%
same,Population Pyknosed Nuclei (%),[5],12%
same,Population Tubulin-Different-Phenotype (%),[5],21%
same,Total Cell Count,[5],156
same,Population Apoptotic (%),[6],40%
same,Population Fragmented Nuclei (%),[6],34%
same,Population Healthy Nuclei (%),[6],43%
same,Population Membrane Permeable-Phenotype (%),[6],6%
same,Population Mitochondria Different-Phenotype (%),[6],10%
same,Population Mitotic Cells (%),[6],59%
same,Population Pyknosed Nuclei (%),[6],21%
same,Population Tubulin-Different-Phenotype (%),[6],45%
same,Total Cell Count,[6],148
same,Population Apoptotic (%),[7],54%
same,Population Fragmented Nuclei (%),[7],13%
same,Population Healthy Nuclei (%),[7],71%
same,Population Hoechst High Intensity Objects (%),[7],3%
same,Population Membrane Permeable-Phenotype (%),[7],0%
same,Population Mitochondria Different-Phenotype (%),[7],6%
same,Population Mitotic Cells (%),[7],45%
same,Population Normal (%),[7],96%
same,Population Pyknosed Nuclei (%),[7],14%
same,Population Tubulin-Different-Phenotype (%),[7],37%
same,Total Cell Count,[7],258
same,Population Apoptotic (%),[8],37%
same,Population Fragmented Nuclei (%),[8],30%
same,Population Healthy Nuclei (%),[8],50%
same,Population Hoechst High Intensity Objects (%),[8],2%
same,Population Membrane Permeable-Phenotype (%),[8],5%
same,Population Mitochondria Different-Phenotype (%),[8],8%
same,Population Mitotic Cells (%),[8],62%
same,Population Normal (%),[8],97%
same,Population Pyknosed Nuclei (%),[8],19%
same,Population Tubulin-Different-Phenotype (%),[8],65%
same,Total Cell Count,[8],153
same,Population Apoptotic (%),[9],71%
same,Population Fragmented Nuclei (%),[9],16%
same,Population Healthy Nuclei (%),[9],74%
same,Population Hoechst High Intensity Objects (%),[9],3%
same,Population Membrane Permeable-Phenotype (%),[9],0%
same,Population Mitochondria Different-Phenotype (%),[9],1%
same,Population Mitotic Cells (%),[9],28%
same,Population Normal (%),[9],96%
same,Population Pyknosed Nuclei (%),[9],8%
same,Population Tubulin-Different-Phenotype (%),[9],25%
same,Total Cell Count,[9],164
same,Population Apoptotic (%),[10],56%
same,Population Fragmented Nuclei (%),[10],42%
same,Population Healthy Nuclei (%),[10],46%
same,Population Hoechst High Intensity Objects (%),[10],2%
same,Population Membrane Permeable-Phenotype (%),[10],5%
same,Population Mitochondria Different-Phenotype (%),[10],5%
same,Population Mitotic Cells (%),[10],43%
same,Population Normal (%),[10],97%
same,Population Pyknosed Nuclei (%),[10],10%
same,Population Tubulin-Different-Phenotype (%),[10],67%
same,Total Cell Count,[10],156
same,Population Apoptotic (%),[11],71%
same,Population Fragmented Nuclei (%),[11],17%
same,Population Healthy Nuclei (%),[11],71%
same,Population Hoechst High Intensity Objects (%),[11],5%
same,Population Membrane Permeable-Phenotype (%),[11],0%
same,Population Mitochondria Different-Phenotype (%),[11],7%
same,Population Mitotic Cells (%),[11],28%
same,Population Normal (%),[11],94%
same,Population Pyknosed Nuclei (%),[11],10%
same,Population Tubulin-Different-Phenotype (%),[11],40%
same,Total Cell Count,[11],272
same,Population Apoptotic (%),[12],54%
same,Population Fragmented Nuclei (%),[12],36%
same,Population Healthy Nuclei (%),[12],55%
same,Population Hoechst High Intensity Objects (%),[12],3%
same,Population Membrane Permeable-Phenotype (%),[12],3%
same,Population Mitochondria Different-Phenotype (%),[12],3%
same,Population Mitotic Cells (%),[12],45%
same,Population Normal (%),[12],96%
same,Population Pyknosed Nuclei (%),[12],7%
same,Population Tubulin-Different-Phenotype (%),[12],69%
same,Total Cell Count,[12],152
